Reference: ChEMBL document CHEMBL5653618 (ACS Med Chem Lett, 2010)
Each block holds one molecule with its values, some of them ahead of it. Active and inactive are the calls of the source. The calls are words filed in the database; no cut-off is given here.

Assays:
[1] = Inhibition of Akt phosphorylation at S473 residue (unknown origin) by cell based analysis; details: Homo sapiens
[2] = Aqueous solubility of compound; assay type: physicochemical; details: buffer
[3] = molecular target: Phosphatidylinositol 4,5-bisphosphate 3-kinase catalytic subunit alpha isoform (Homo sapiens, UniProt P42336); assay: Inhibition of PI3Kalpha (unknown origin) using PIP2 as substrate preincubated for 15 mins followed by substrate addition and measured after 1 hr in presence of ATP by HTRF assay
Chain of Phosphatidylinositol 4,5-bisphosphate 3-kinase catalytic subunit alpha isoform (P42336 whole entry, canonical isoform): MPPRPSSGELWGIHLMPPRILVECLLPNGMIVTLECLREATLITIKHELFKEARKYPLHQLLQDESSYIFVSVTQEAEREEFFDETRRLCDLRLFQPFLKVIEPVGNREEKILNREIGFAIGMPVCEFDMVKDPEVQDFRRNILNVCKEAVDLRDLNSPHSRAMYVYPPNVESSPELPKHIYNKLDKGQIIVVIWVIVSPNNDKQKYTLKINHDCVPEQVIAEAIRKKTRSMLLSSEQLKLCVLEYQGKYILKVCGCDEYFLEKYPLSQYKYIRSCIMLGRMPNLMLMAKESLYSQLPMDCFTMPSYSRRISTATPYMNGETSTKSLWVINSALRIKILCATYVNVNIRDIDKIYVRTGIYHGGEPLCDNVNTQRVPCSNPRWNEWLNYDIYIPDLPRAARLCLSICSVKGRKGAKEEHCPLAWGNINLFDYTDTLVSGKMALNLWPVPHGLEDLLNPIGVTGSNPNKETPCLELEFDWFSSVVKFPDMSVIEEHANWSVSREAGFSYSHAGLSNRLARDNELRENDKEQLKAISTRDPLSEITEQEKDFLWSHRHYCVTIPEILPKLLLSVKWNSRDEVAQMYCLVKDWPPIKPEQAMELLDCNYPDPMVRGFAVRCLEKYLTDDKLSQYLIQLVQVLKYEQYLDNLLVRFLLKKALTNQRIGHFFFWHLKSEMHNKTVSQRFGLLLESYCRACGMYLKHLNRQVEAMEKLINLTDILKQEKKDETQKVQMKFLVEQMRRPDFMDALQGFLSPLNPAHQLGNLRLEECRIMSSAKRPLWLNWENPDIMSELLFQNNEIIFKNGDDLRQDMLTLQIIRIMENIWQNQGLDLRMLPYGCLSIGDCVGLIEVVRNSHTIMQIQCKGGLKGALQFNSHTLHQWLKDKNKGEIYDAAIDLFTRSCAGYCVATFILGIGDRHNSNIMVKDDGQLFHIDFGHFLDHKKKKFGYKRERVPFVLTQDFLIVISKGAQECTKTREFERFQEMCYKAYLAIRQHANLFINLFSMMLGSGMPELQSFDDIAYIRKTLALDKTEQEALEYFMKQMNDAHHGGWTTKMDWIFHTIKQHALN

[4] = Dose normalized AUC in rat at 2.1 mg/kg, po measured upto 24 hrs by HPLC/MS/MS analysis; assay type: ADME, organism-based; details: in vivo
[5] = Volume of distribution at steady state in dog at 0.1 mg/kg, iv by HPLC/MS/MS analysis; assay type: ADME, organism-based, Canis lupus familiaris; details: in vivo, read-out: Vdss
Cytochrome P450 3A4 = Cytochrome P450 3A4 (Homo sapiens, UniProt P08684); assay: Inhibition of CYP3A4 (unknown origin)
[6] = Inhibition of Akt phosphorylation at S473 residue in human T47D cells by cell based assay
Summary of the method: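 Cellular mechanistic assay in T47D and BT474 cancer cells measuring loss of intracellular AKT phosphorylation at S473.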

[7] = Volume of distribution at steady state in mouse at 0.6 mg/kg, iv by HPLC/MS/MS analysis; assay type: ADME, organism-based; details: in vivo, read-out: Vdss
Cytochrome P450 1A2 = molecular target: T1, Cytochrome P450 1A2 (Homo sapiens, UniProt P05177); assay: Inhibition of CYP1A2 (unknown origin)
T1 sequence (P05177 whole entry): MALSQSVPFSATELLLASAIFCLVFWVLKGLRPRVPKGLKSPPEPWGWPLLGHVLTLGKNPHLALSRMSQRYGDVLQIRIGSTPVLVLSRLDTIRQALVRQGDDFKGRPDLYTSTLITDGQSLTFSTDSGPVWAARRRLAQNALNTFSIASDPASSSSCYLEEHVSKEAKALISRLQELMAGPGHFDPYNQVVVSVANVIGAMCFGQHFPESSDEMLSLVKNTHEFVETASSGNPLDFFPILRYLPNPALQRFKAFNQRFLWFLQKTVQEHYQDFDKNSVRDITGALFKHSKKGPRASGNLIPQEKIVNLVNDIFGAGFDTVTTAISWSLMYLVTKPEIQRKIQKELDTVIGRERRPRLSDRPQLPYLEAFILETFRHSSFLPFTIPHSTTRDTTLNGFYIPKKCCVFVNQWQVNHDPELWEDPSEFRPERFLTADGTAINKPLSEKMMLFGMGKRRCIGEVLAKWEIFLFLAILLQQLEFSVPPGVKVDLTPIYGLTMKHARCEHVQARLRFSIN

[8] = Clearance in monkey at 0.1 mg/kg, iv by HPLC/MS/MS analysis; assay type: ADME, organism-based, Macaca mulatta; details: rhesus monkey, in vivo
BT-474 [9] = assay: Antitumor activity against human BT-474 cells xenografted in mouse assessed as decrease in pAKT level at 300 microg/kg, po measured after 1 hr; assay type: functional; design: scale not given: the % may be the effect or the level left; details: dose 300 µg/kg
Summary of the method: (§1)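 Mice bearing BT474 human tumour xenografts got one oral dose of 300 μg/kg. Tumour pAKT was read as the pAKT/total AKT ratio and compared with control. Sampling ran over a 24 h time course.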

[10] = Dose normalized AUC in monkey at 0.6 mg/kg, po by HPLC/MS/MS analysis; assay type: ADME, organism-based, Macaca mulatta; details: rhesus monkey, in vivo
[11] = Half life in monkey at 0.1 mg/kg, iv by HPLC/MS/MS analysis; assay type: ADME, organism-based, Macaca mulatta; details: rhesus monkey, in vivo
BT-474 [12] = assay: Induction of cell cycle arrest in human BT-474 cells assessed as accumulation in G1 phase; assay type: functional, cell-based
[13] = Toxicity in mouse xenografted with human BT-474 cells assessed as tolerability at 3 mg/kg, po administered 5 times a week for 3 weeks; assay type: organism-based; details: in vivo, 504 h
[14] = Volume of distribution at steady state in monkey at 0.1 mg/kg, iv by HPLC/MS/MS analysis; assay type: ADME, organism-based, Macaca mulatta; details: rhesus monkey, in vivo, read-out: Vdss
[15] = Dose normalized AUC in dog at 0.5 mg/kg, po by HPLC/MS/MS analysis; assay type: ADME, organism-based, Canis lupus familiaris; details: in vivo
[16] = Volume of distribution at steady state in rat at 0.4 mg/kg, iv by HPLC/MS/MS analysis; assay type: ADME, organism-based; details: in vivo, read-out: Vdss
[17] = molecular target: DNA-dependent protein kinase catalytic subunit (Homo sapiens, UniProt P78527); assay: Inhibition of DNA-PK (unknown origin)
Chain of DNA-dependent protein kinase catalytic subunit (P78527 whole entry): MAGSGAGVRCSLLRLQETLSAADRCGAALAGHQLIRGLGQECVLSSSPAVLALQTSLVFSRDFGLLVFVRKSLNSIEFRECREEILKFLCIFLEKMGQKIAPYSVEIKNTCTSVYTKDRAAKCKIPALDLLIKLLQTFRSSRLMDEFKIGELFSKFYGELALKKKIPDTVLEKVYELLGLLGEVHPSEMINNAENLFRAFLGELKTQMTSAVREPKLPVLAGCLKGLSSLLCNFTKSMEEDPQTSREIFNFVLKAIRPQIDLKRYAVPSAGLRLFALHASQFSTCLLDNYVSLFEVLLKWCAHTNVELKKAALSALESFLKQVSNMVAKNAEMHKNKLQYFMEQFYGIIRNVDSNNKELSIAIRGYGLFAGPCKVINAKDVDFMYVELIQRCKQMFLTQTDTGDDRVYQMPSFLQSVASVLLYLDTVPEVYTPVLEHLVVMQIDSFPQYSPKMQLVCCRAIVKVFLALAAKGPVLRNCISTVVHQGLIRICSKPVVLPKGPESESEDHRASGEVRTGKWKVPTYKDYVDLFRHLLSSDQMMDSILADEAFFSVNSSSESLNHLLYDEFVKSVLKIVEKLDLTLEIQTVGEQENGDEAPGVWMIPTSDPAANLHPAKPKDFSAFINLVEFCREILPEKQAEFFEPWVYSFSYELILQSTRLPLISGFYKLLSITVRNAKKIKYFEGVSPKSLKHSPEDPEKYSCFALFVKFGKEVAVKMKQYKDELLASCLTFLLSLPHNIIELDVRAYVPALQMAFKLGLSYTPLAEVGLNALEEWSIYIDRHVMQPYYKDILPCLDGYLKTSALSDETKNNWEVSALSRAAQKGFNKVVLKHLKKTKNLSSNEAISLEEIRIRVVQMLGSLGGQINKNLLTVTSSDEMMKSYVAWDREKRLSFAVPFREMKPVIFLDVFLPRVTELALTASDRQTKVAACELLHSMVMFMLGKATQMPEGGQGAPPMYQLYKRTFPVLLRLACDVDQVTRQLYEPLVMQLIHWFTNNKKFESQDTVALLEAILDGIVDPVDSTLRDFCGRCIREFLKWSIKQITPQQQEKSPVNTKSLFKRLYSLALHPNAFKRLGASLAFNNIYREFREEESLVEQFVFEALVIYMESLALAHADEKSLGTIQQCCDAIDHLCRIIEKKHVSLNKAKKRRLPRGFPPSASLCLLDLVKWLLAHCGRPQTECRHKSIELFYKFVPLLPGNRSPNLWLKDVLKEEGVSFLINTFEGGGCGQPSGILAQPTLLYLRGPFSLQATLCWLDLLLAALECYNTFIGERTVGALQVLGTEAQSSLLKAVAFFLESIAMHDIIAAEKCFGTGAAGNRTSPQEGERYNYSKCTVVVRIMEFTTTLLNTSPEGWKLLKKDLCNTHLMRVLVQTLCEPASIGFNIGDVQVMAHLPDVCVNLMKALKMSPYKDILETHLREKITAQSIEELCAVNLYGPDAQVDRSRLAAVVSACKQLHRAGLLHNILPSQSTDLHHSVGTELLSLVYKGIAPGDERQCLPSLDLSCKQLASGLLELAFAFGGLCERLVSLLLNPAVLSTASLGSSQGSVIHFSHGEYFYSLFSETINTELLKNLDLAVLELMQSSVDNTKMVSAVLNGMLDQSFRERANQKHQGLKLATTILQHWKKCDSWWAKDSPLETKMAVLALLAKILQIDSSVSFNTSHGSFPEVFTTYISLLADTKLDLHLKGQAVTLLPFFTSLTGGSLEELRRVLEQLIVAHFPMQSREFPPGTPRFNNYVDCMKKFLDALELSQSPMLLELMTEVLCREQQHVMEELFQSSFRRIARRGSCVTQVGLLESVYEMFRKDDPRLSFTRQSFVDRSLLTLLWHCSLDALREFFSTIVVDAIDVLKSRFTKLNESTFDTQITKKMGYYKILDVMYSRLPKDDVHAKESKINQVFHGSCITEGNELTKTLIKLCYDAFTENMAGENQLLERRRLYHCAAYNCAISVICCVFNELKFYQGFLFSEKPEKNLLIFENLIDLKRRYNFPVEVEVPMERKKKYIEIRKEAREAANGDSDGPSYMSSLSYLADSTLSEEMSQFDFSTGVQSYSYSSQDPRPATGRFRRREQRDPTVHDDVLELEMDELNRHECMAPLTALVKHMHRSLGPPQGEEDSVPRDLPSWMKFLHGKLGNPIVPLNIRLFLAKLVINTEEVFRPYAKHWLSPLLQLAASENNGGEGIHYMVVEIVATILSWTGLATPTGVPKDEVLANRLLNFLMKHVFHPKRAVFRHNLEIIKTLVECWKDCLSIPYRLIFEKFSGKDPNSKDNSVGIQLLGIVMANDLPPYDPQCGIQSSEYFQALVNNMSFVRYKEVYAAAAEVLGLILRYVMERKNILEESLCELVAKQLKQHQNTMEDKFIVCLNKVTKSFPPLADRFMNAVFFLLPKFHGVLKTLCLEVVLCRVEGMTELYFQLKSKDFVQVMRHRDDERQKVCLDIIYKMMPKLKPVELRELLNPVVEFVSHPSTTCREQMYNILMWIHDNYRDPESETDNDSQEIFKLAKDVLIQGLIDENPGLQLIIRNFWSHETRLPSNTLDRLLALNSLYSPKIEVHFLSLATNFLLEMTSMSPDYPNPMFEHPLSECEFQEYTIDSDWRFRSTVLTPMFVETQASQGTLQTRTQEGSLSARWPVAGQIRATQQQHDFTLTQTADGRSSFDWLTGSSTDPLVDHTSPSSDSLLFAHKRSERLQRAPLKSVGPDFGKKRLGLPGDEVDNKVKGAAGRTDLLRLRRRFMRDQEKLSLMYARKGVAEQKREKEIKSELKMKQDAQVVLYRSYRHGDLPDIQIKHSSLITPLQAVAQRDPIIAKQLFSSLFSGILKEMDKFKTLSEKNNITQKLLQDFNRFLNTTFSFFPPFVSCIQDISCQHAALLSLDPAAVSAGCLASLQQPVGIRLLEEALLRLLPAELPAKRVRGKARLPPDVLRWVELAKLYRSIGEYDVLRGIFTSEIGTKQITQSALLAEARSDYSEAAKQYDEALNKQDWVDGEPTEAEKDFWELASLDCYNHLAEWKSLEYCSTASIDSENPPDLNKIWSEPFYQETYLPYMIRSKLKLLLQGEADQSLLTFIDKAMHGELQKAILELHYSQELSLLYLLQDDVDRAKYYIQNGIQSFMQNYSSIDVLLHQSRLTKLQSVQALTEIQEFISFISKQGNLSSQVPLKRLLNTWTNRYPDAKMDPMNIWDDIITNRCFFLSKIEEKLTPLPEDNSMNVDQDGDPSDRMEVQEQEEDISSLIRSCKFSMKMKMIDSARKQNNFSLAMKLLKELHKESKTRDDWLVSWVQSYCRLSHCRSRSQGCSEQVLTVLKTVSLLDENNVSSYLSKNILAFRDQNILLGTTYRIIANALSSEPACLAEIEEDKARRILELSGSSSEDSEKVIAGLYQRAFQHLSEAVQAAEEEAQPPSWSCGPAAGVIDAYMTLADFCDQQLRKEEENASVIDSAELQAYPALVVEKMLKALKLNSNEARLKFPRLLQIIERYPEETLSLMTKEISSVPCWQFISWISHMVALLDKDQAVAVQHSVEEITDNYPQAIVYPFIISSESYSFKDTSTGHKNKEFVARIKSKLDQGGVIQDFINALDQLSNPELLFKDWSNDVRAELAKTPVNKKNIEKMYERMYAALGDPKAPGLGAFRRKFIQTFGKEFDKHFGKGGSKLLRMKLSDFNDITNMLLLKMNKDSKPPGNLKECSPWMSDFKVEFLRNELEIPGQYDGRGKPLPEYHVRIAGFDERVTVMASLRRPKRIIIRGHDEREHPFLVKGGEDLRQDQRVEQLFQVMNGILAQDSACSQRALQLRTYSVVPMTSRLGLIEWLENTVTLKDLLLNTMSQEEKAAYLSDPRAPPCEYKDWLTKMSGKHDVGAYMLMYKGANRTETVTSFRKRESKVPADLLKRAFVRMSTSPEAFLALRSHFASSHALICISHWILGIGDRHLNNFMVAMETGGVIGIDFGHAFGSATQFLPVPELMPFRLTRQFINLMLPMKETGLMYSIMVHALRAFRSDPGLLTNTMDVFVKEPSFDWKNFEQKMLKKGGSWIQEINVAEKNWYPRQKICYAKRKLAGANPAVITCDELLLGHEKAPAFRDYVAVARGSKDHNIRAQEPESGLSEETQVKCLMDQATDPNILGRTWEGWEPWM

Cytochrome P450 2D6 = Cytochrome P450 2D6 (Homo sapiens, UniProt P10635); assay: Inhibition of CYP2D6 (unknown origin)
Homo sapiens [18] = species on record: Homo sapiens; assay: Inhibition of Akt phosphorylation at T308 residue (unknown origin) by cell based analysis
BT-474 [19] = assay: Antitumor activity against human BT-474 cells xenografted in mouse assessed as decrease in pAKT level at 300 microg/kg, po measured after 6 hrs; assay type: functional; design: scale not given: the % may be the effect or the level left; details: dose 300 µg/kg; summary of the method: as §1
[20] = Clearance in mouse at 0.6 mg/kg, iv by HPLC/MS/MS analysis; assay type: ADME, organism-based; details: in vivo
[21] = Half life in rat at 0.4 mg/kg, iv by HPLC/MS/MS analysis; assay type: ADME, organism-based; details: in vivo
[22] = Half life in mouse at 0.6 mg/kg, iv by HPLC/MS/MS analysis; assay type: ADME, organism-based; details: in vivo
[23] = Oral bioavailability in monkey at 0.6 mg/kg by HPLC/MS/MS analysis; assay type: ADME, organism-based, Macaca mulatta; details: rhesus monkey, in vivo
Cytochrome P450 2C9 = Cytochrome P450 2C9 (Homo sapiens, UniProt P11712); assay: Inhibition of CYP2C9 (unknown origin)
[24] = Dose normalized AUC in mouse at 2.6 mg/kg, po by HPLC/MS/MS analysis; assay type: ADME, organism-based; details: in vivo
T47D [25] = assay: Antiproliferative activity against human T47D cells assessed as inhibition of cell growth measured after 72 hrs by CellTiter-Glo assay; assay type: functional, cell-based
BT-474 [26] = assay: Antitumor activity against human BT-474 cells xenografted in mouse assessed as decrease in pAKT level at 300 microg/kg, po measured after 4 hrs; assay type: functional; design: scale not given: the % may be the effect or the level left; details: dose 300 µg/kg; summary of the method: as §1
BT-474 [27] = assay: Antitumor activity against human BT-474 cells xenografted in po dosed mouse assessed as tumor growth inhibition administered 5 times a week for 3 weeks; assay type: functional, organism-based; details: dose 0.3-3 mg/kg
T47D [28] = assay: Induction of cell cycle arrest in human T47D cells assessed as accumulation in G1 phase; assay type: functional, cell-based
[29] = Oral bioavailability in rat at 2.1 mg/kg by HPLC/MS/MS analysis; assay type: ADME, organism-based; details: in vivo
BT-474 [30] = assay: Antitumor activity against human BT-474 cells xenografted in mouse assessed as decrease in pAKT level at 300 microg/kg, po measured after 10 hrs; assay type: functional; design: scale not given: the % may be the effect or the level left; details: dose 300 µg/kg; summary of the method: as §1
[31] = Clearance in rat at 0.4 mg/kg, iv by HPLC/MS/MS analysis; assay type: ADME, organism-based; details: in vivo
[32] = Oral bioavailability in mouse at 2.6 mg/kg by HPLC/MS/MS analysis; assay type: ADME, organism-based; details: in vivo
BT-474 [33] = assay: Antitumor activity against human BT-474 cells xenografted in mouse assessed as decrease in pAKT level at 300 microg/kg, po measured after 2 hrs; assay type: functional; design: scale not given: the % may be the effect or the level left; details: dose 300 µg/kg; summary of the method: as §1
BT-474 [34] = assay: Antiproliferative activity against human BT-474 cells assessed as inhibition of cell growth measured after 72 hrs by CellTiter-Glo assay; assay type: functional, cell-based; details: BT-474, 72 h
[35] = Half life in dog at 0.1 mg/kg, iv by HPLC/MS/MS analysis; assay type: ADME, organism-based, Canis lupus familiaris; details: in vivo
[36] = Clearance in dog at 0.1 mg/kg, iv by HPLC/MS/MS analysis; assay type: ADME, organism-based, Canis lupus familiaris; details: in vivo
Homo sapiens [37] = species on record: Homo sapiens; assay: Inhibition of p70S6K (unknown origin)
[38] = Oral bioavailability in dog at 0.5 mg/kg by HPLC/MS/MS analysis; assay type: ADME, organism-based, Canis lupus familiaris; details: in vivo
Cytochrome P450 2C19 = Cytochrome P450 2C19 (Homo sapiens, UniProt P33261); assay: Inhibition of CYP2C19 (unknown origin)

IC50 [1]: 76 nM
solubility [2]: Insoluble
IC50 [3]: 7 nM
SMILES: c1cc(-c2ccnc3ccc(-c4cnc5[nH]ncc5c4)cc23)ccn1

IC50 [1]: 49 nM
solubility [2]: Soluble
IC50 [3]: 10 nM
SMILES: Nc1ncc(-c2ccc3nccc(-c4ccncc4)c3c2)cc1S(N)(=O)=O

IC50 [1]: 63 nM
IC50 [3]: 1 nM
AUC/dose [4]: 250 ng·h/mL/mg/kg
SMILES: Nc1ncc(-c2ccc3nccc(-c4ccncc4)c3c2)cc1S(=O)(=O)Nc1ccc(F)cc1F

IC50 [1]: 45 nM
IC50 [3]: 1 nM
AUC/dose [4]: 920 ng·h/mL/mg/kg
SMILES: O=S(=O)(Nc1ccc(F)cc1F)c1cncc(-c2ccc3nccc(-c4ccncc4)c3c2)c1

IC50 [1]: 2700 nM
IC50 [3]: 73 nM
SMILES: c1cc(-c2ccnc3ccc(-c4ccc5[nH]ncc5c4)cc23)ccn1

IC50 [1]: > 29300 nM
IC50 [3]: 260 nM
SMILES: c1cncc(-c2ccc3nccc(-c4ccncc4)c3c2)c1

IC50 [1]: 8080 nM
IC50 [3]: 1800 nM
SMILES: c1ccc(-c2ccc3nccc(-c4ccncc4)c3c2)cc1

IC50 [1]: 7 nM
IC50 [3]: 0.1 nM
AUC/dose [4]: 1100 ng·h/mL/mg/kg
SMILES: O=S(=O)(Nc1cncc(-c2ccc3nccc(-c4ccncc4)c3c2)c1)c1ccc(F)cc1F

IC50 [1]: 40 nM
IC50 [3]: 2 nM
SMILES: O=C1NC(=O)/C(=C/c2ccc3nccc(-c4ccncc4)c3c2)S1 [GSK-1059615]

Vd [5]: 0.7 L/kg
IC50 (Cytochrome P450 3A4): > 25000 nM
IC50 [6]: 0.41 nM
Vd [7]: 1 L/kg
IC50 (Cytochrome P450 1A2): > 25000 nM
clearance [8]: 3.6 mL/min/kg
AUC/dose [10]: 2300 ng·h/mL/mg/kg
half-life [11]: 3.5 h
Vd [14]: 0.8 L/kg
AUC/dose [15]: 2400 ng·h/mL/mg/kg
Vd [16]: 1.1 L/kg
IC50 [17]: 0.28 nM
IC50 (Cytochrome P450 2D6): > 25000 nM
clearance [20]: 10 mL/min/kg
half-life [21]: 6.2 h
half-life [22]: 2.1 h
bioavailability [23]: 49%
IC50 (Cytochrome P450 2C9): > 25000 nM
AUC/dose [24]: 1100 ng·h/mL/mg/kg
IC50 (T47D [25]): 3 nM
bioavailability [29]: 81%
clearance [31]: 2.3 mL/min/kg
bioavailability [32]: 100%
IC50 (BT-474 [34]): 2.4 nM
half-life [35]: 1.3 h
clearance [36]: 5.8 mL/min/kg
inhibition (Homo sapiens [37]): Active
bioavailability [38]: 80%
AUC/dose [4]: 6100 ng·h/mL/mg/kg
IC50 (Cytochrome P450 2C19): > 25000 nM
SMILES: COc1ncc(-c2ccc3nccc(-c4ccnnc4)c3c2)cc1NS(=O)(=O)c1ccc(F)cc1F [OMIPALISIB]
Activity (BT-474 [9]): 98%
Activity (BT-474 [12]): Active
Activity [13]: Non-Toxic
inhibition (Homo sapiens [18]): Active
Activity (BT-474 [19]): 47%
Activity (BT-474 [26]): 79%
Activity (BT-474 [27]): Dose-Dependent Effect
Activity (T47D [28]): Active
Activity (BT-474 [30]): 46%
Activity (BT-474 [33]): 93%
